In ChEMBL document CHEMBL5715960, “Epigenetic Co-Deregulation of EZH2/TET1 is a Senescence-Countering, Actionable Vulnerability in Triple-Negative Breast Cancer” (Theranostics, 2019):
Active and inactive are the calls of the source. The rule behind the calls is not given here.

What was measured:
BT-474 [1] = assay: Effect on human BT-474 cells assessed as increase in TET1 transcription by qRT-PCR analysis; assay type: functional, cell-based
Summary of the method: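 qRT-PCR of TET1, TET2 and TET3 transcripts in breast cancer cells exposed to GSK343 (2 µM unless otherwise indicated), shown relative to DMSO-treated cells. Mean ± SD, triplicate unless stated.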

MDA-MB-436 [2] = assay: Effect on human MDA-MB-436 cells assessed as increase in TET1 protein level by qRT-PCR analysis
SK-BR-3 = assay: Cytotoxicity against human SK-BR-3 cells assessed as increase in cell death at 10 uM for 2 days by Guava viacount assay; assay type: toxicity, cell-based; settings: sk-br-3, 48 h, time 2 day
Summary of the method: (§1)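 Cells plated at 2 × 10^4 (24-well) or 1 × 10^5 (12-well), exposed to a range of GSK343 concentrations for 2 days against DMSO solvent control; cell number and viability read by Guava ViaCount flow cytometry, relative to DMSO. Triplicate; mean ± SD.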

MDA-MB-231 [3] = assay: Induction of cell cycle arrest in human MDA-MB-231 cells assessed as accumulation of cells at G1 phase measured at 2 uM by BrdU/PI staining based flow cytometric analysis (reference value: 51.5%); assay type: functional
MDA-MB-436 [4] = assay: Effect on human MDA-MB-436 cells expressing shTET1 assessed as increase in p53 cascade by immunoblot analysis; assay type: functional, cell-based
MDA-MB-231 [5] = assay: Cytotoxicity against human MDA-MB-231 cells assessed as killing of cells at 2 uM in presence of adriamycin; assay type: functional, cell-based
Summary of the method: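 Viability after a range of adriamycin concentrations given alone or together with 2 µM GSK343, measured by Guava ViaCount; mean ± SD.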

MDA-MB-231 [6] = assay: Effect on […] in human MDA-MB-231 cells assessed as repression in TET1 promoter EZH2 by ChiP-qPCR analysis; assay type: functional, cell-based
Summary of the method: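 Cells treated with GSK343 or DMSO; chromatin immunoprecipitated with anti-EZH2 or anti-H3K27me3 antibody and quantified by qPCR with primers for the TET1 promoter; input as internal control, IgG as negative control.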

MDA-MB-231 [7] = assay: Antiproliferative activity in human MDA-MB-231 cells expressing vector assessed as increase in SA-beta-gal positive cells by SA-beta-gal staining analysis (reference value: 6.5+/-4%); assay type: functional
MDA-MB-436 [8] = assay: Effect on human MDA-MB-436 cells assessed as apoptotic phenotype by measuring increase in BAX expression level at 2 uM in presence of adriamycin by immunoblot analysis; assay type: functional, cell-based
Summary of the method: (§2)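 Immunoblot of cell lysates after 0.05 µg/ml adriamycin alone, with 2 µM GSK343, or DMSO. α-Tubulin and total H3 used as loading controls.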

MDA-MB-231 [9] = assay: Effect on human MDA-MB-231 cells assessed as increase in TET1 mRNA level by qRT-PCR analysis
MDA-MB-436 [10] = assay: Antiproliferative activity against human MDA-MB-436 cells assessed as increase in global H3K9me3 expression level by immunoblot analysis; assay type: functional, cell-based
Summary of the method: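 Cells exposed to GSK343 at 2 µM (standard level unless stated otherwise), lysed and immunoblotted; α-tubulin and total H3 as loading controls.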

MDA-MB-231 [11] = assay: Upregulation of CDKN1A gene in human MDA-MB-231 cells at 2 uM by qRT-PCR analysis; assay type: functional, cell-based
Summary of the method: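 Relative transcript levels measured by qRT-PCR in cells treated with 2 µM inhibitor, normalised to DMSO-treated control cells. Triplicate experiments unless stated otherwise; mean ± SD reported; unpaired two-tailed Student's t-test at p < 0.05.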

MDA-MB-436 [12] = assay: In vivo activation of TET1 in Crl:NU-Foxn1-nu/nu mouse xenografted with human MDA-MB-436 cells at 5 mg/kg, ip in presence of adriamycin treated for 21 days; assay type: functional, organism-based; settings: time 21.0 day
MDA-MB-436 [13] = assay: Downregulation of E2F1 in human MDA-MB-436 cells at 2 uM for 2 days by immunoblot analysis; assay type: functional, cell-based; settings: time 2.0 day
MCF7 [14] = assay: Antiproliferative activity in human MCF7 cells assessed as increase in SA-beta-gal positive cells at 2 uM for 5 days by SA-beta-gal staining analysis; assay type: toxicity, cell-based; settings: mcf7, 120 h, time 5 day
Summary of the method: (§3)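 GSK343 2 µM or DMSO for 5 days, then chromogenic SA-β-gal staining and counting of positive cells. Triplicate; mean ± SD.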

MDA-MB-231 [15] = assay: Effect on human MDA-MB-231 cells assessed as apoptotic phenotype by measuring increase in BAX expression level at 2 uM in presence of adriamycin by immunoblot analysis; assay type: functional, cell-based; summary of the method: as §2
MDA-MB-361 = assay: Antiproliferative activity in human MDA-MB-361 cells assessed as increase in SA-beta-gal positive cells at 2 uM for 5 days by SA-beta-gal staining analysis; assay type: toxicity, cell-based; settings: mda-mb-361, 120 h, time 5 day; summary of the method: as §3
MDA-MB-436 [16] = assay: Effect on human MDA-MB-436 cells assessed as apoptotic phenotype by measuring increase in BIM expression level at 2 uM in presence of adriamycin by immunoblot analysis; assay type: functional, cell-based; summary of the method: as §2
MDA-MB-231 [17] = assay: In vivo activation of p53 expression in Crl:NU-Foxn1-nu/nu mouse xenografted with human MDA-MB-231 cells at 5 mg/kg, ip in presence of adriamycin treated for 21 days; assay type: functional, organism-based; settings: time 21.0 day
BT-474 [18] = assay: Induction of cell cycle arrest in human BT-474 cells assessed as accumulation of cells at G1 phase measured at 2 uM by BrdU/PI staining based flow cytometric analysis (reference value: 60.8%); assay type: functional
MDA-MB-231 [19] = assay: Effect on human MDA-MB-231 cells assessed as increase in TET1 level at 2 uM in presence of adriamycin by immunoblot analysis; assay type: functional, cell-based
Summary of the method: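 Immunoblot of MDA-MB-231 and MCF7 lysates after 0.005 µg/ml adriamycin with or without 2 µM GSK343, or DMSO. α-Tubulin and total H3 used as loading controls.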

MDA-MB-436 [20] = assay: Effect on human MDA-MB-436 cells assessed as increase in global 5hmc level by dot analysis; assay type: functional, cell-based
Summary of the method: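 Global 5hmC measured by dot blot on genomic DNA from cells given GSK343 or carrying EZH2 knock-down, with DMSO or scrambled shRNA as controls. DNA denatured in 0.1 M NaOH at 99 °C for 5 min, then neutralized with ammonium sulfate pH 7.0. 5 µg spotted, UV-crosslinked, probed with anti-5hmC for 1 h at room temperature, ECL detection, dot intensity quantified. Mean ± SD.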

MCF7 [21] = assay: Cytotoxicity against human MCF7 cells at 0.5 to 2 uM for 2 days by Guava viacount assay; assay type: toxicity, cell-based; settings: mcf7, 48 h, dose 0.5-2 µM, time 2 day; summary of the method: as §1
MDA-MB-453 = assay: Antiproliferative activity in human MDA-MB-453 cells assessed as increase in SA-beta-gal positive cells at 2 uM for 5 days by SA-beta-gal staining analysis; assay type: functional, cell-based; settings: time 5.0 day; summary of the method: as §3
MDA-MB-436 [22] = assay: […] in human MDA-MB-436 cells xenografted in Crl:NU-Foxn1-nu/nu mouse […] administered at 5 mg/kg, ip in presence of adriamycin treated for 21 days by SA-beta-gal staining analysis; assay type: functional, organism-based; settings: time 21.0 day
Summary of the method: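 SA-β-gal staining of xenograft tumors. Twice-weekly intraperitoneal GSK343 5 mg/kg, adriamycin 1 mg/kg, the combination, or DMSO, started at a tumor volume of about 50 mm3 and continued for 21 days.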

SMILES: CCCc1cc(C)[nH]c(=O)c1CNC(=O)c1cc(-c2ccnc(N3CCN(C)CC3)c2)cc2c1cnn2C(C)C
- Activity (BT-474 [1]): inactive
- Activity (MDA-MB-436 [2]): Active
- Activity (SK-BR-3): Non-Toxic
- Activity (MDA-MB-231 [3]): 76.8%
- Activity (MDA-MB-436 [4]): inactive
- Activity (MDA-MB-231 [5]): Active
- Activity (MDA-MB-231 [6]): Active
- Activity (MDA-MB-231 [7]): 45.6%
- Activity (MDA-MB-436 [8]): Active
- Activity (MDA-MB-231 [9]): Active
- Activity (MDA-MB-436 [10]): Active
- Activity (MDA-MB-231 [11]): Active
- Activity (MDA-MB-436 [12]): Active
- Activity (MDA-MB-436 [13]): Active
- Activity (MCF7 [14]): Non-Toxic
- Activity (MDA-MB-231 [15]): Active
- Activity (MDA-MB-361): Non-Toxic
- Activity (MDA-MB-436 [16]): Active
- Activity (MDA-MB-231 [17]): Active
- Activity (BT-474 [18]): 56.8%
- Activity (MDA-MB-231 [19]): Active
- Activity (MDA-MB-436 [20]): Active
- Activity (MCF7 [21]): Non-Toxic
- Activity (MDA-MB-453): Active
- Activity (MDA-MB-436 [22]): Active
